# “And” between values parts separate entries of the source, which are not always exact repeats. Equal entries are not always repeated.
# Experiments:
# Fibroblast = test: Multiplex assay against human fibroblast; type: toxicity, cell-based
# Summary of the method: (§1)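 Four dyes were applied at seeding to live cells: Hoechst33342, BioTracker Green Microtubule Cytoskeleton Dye, MitoTracker Red and Annexin V Alexa Fluor 680. Imaging after compound addition used a CQ1 microscope at 37°C and 5% CO2. CellPathfinder machine-learning gating then sorted cells into Hoechst high-intensity objects or normal cells, normal cells into healthy, pyknosed or fragmented nuclei, and pyknosed cells into mitotic or apoptotic, with tubulin, mitochondrial-mass and membrane-permeability phenotypes given as per cents of healthy-nucleus cells.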
# U2OS = test: Multiplex assay against U2OS; type: toxicity, cell-based; conditions: human; summary of the method: as §1
# [1] = 12 h, 1 µM, compound concentration 1 uM
# [2] = 12 h, 10 µM, compound concentration 10 uM
# [3] = 24 h, 1 µM, compound concentration 1 uM
# [4] = 24 h, 10 µM, compound concentration 10 uM
# [5] = 48 h, 1 µM, compound concentration 1 uM
# [6] = 48 h, 10 µM, compound concentration 10 uM
smiles,measurement,setting,value
CCOC(=O)c1c(/C(C#N)=C\N)c2ccc(Cl)c(Cl)c2n1C,Population Fragmented Nuclei (%),Fibroblast; [1],11.86% and 4.52%
same,Population Healthy Nuclei (%),Fibroblast; [1],64.41% and 76.92%
same,Population Hoechst High Intensity Objects (%),Fibroblast; [1],0%
same,Population Membrane Permeable-Phenotype (%),Fibroblast; [1],0% and 2.94%
same,Population Mitochondria Different-Phenotype (%),Fibroblast; [1],11.84% and 14.71%
same,Population Mitotic Cells (%),Fibroblast; [1],96.43% and 85.37%
same,Population Normal (%),Fibroblast; [1],100%
same,Population Pyknosed Nuclei (%),Fibroblast; [1],23.73% and 18.55%
same,Population Tubulin-Different-Phenotype (%),Fibroblast; [1],10.53% and 18.82%
same,Total Cell Count,Fibroblast; [1],118 and 221
same,Population Apoptotic (%),Fibroblast; [2],24.32% and 12.77%
same,Population Fragmented Nuclei (%),Fibroblast; [2],10.92% and 3.83%
same,Population Healthy Nuclei (%),Fibroblast; [2],67.82% and 76.17%
same,Population Hoechst High Intensity Objects (%),Fibroblast; [2],0%
same,Population Membrane Permeable-Phenotype (%),Fibroblast; [2],4.24% and 1.12%
same,Population Mitochondria Different-Phenotype (%),Fibroblast; [2],3.39% and 7.82%
same,Population Mitotic Cells (%),Fibroblast; [2],75.68% and 87.23%
same,Population Normal (%),Fibroblast; [2],100%
same,Population Pyknosed Nuclei (%),Fibroblast; [2],21.26% and 20%
same,Population Tubulin-Different-Phenotype (%),Fibroblast; [2],15.25% and 16.2%
same,Total Cell Count,Fibroblast; [2],174 and 235
same,Population Apoptotic (%),Fibroblast; [3],0% and 20.83%
same,Population Fragmented Nuclei (%),Fibroblast; [3],7.25% and 3.83%
same,Population Healthy Nuclei (%),Fibroblast; [3],72.46% and 85.96%
same,Population Hoechst High Intensity Objects (%),Fibroblast; [3],0%
same,Population Membrane Permeable-Phenotype (%),Fibroblast; [3],4% and 1.98%
same,Population Mitochondria Different-Phenotype (%),Fibroblast; [3],3% and 6.93%
same,Population Mitotic Cells (%),Fibroblast; [3],100% and 79.17%
same,Population Normal (%),Fibroblast; [3],100%
same,Population Pyknosed Nuclei (%),Fibroblast; [3],20.29% and 10.21%
same,Population Tubulin-Different-Phenotype (%),Fibroblast; [3],11% and 18.81%
same,Total Cell Count,Fibroblast; [3],138 and 235
same,Population Apoptotic (%),Fibroblast; [4],14.81% and 20.59%
same,Population Fragmented Nuclei (%),Fibroblast; [4],8.02% and 1.27%
same,Population Healthy Nuclei (%),Fibroblast; [4],77.54% and 84.39%
same,Population Hoechst High Intensity Objects (%),Fibroblast; [4],0%
same,Population Membrane Permeable-Phenotype (%),Fibroblast; [4],3.45% and 2.5%
same,Population Mitochondria Different-Phenotype (%),Fibroblast; [4],4.14% and 7%
same,Population Mitotic Cells (%),Fibroblast; [4],85.19% and 79.41%
same,Population Normal (%),Fibroblast; [4],100%
same,Population Pyknosed Nuclei (%),Fibroblast; [4],14.44% and 14.35%
same,Population Tubulin-Different-Phenotype (%),Fibroblast; [4],11.03% and 18.5%
same,Total Cell Count,Fibroblast; [4],187 and 237
same,Population Apoptotic (%),Fibroblast; [5],40% and 25%
same,Population Fragmented Nuclei (%),Fibroblast; [5],12.18% and 3.67%
same,Population Healthy Nuclei (%),Fibroblast; [5],84.62% and 91.43%
same,Population Hoechst High Intensity Objects (%),Fibroblast; [5],0%
same,Population Membrane Permeable-Phenotype (%),Fibroblast; [5],0% and 2.68%
same,Population Mitotic Cells (%),Fibroblast; [5],60% and 75%
same,Population Normal (%),Fibroblast; [5],100%
same,Population Pyknosed Nuclei (%),Fibroblast; [5],3.21% and 4.9%
same,Population Tubulin-Different-Phenotype (%),Fibroblast; [5],7.58% and 20.98%
same,Total Cell Count,Fibroblast; [5],156 and 245
same,Population Apoptotic (%),Fibroblast; [6],44.44% and 21.05%
same,Population Fragmented Nuclei (%),Fibroblast; [6],8.78% and 2.61%
same,Population Healthy Nuclei (%),Fibroblast; [6],86.83% and 89.13%
same,Population Hoechst High Intensity Objects (%),Fibroblast; [6],0%
same,Population Membrane Permeable-Phenotype (%),Fibroblast; [6],0.56% and 2.93%
same,Population Mitochondria Different-Phenotype (%),Fibroblast; [6],11.24% and 1.95%
same,Population Mitotic Cells (%),Fibroblast; [6],55.56% and 78.95%
same,Population Normal (%),Fibroblast; [6],100%
same,Population Pyknosed Nuclei (%),Fibroblast; [6],4.39% and 8.26%
same,Total Cell Count,Fibroblast; [6],205 and 230
same,Population Apoptotic (%),U2OS; [1],47.83% and 43.48%
same,Population Fragmented Nuclei (%),U2OS; [1],0.85% and 4.7%
same,Population Healthy Nuclei (%),U2OS; [1],89.38% and 79.87%
same,Population Hoechst High Intensity Objects (%),U2OS; [1],0%
same,Population Membrane Permeable-Phenotype (%),U2OS; [1],1.19% and 0.84%
same,Population Mitochondria Different-Phenotype (%),U2OS; [1],0% and 5.88%
same,Population Mitotic Cells (%),U2OS; [1],52.17% and 56.52%
same,Population Normal (%),U2OS; [1],100%
same,Population Pyknosed Nuclei (%),U2OS; [1],9.77% and 15.44%
same,Population Tubulin-Different-Phenotype (%),U2OS; [1],0.95% and 0.84%
same,Population Apoptotic (%),U2OS; [2],43.9% and 26.67%
same,Population Healthy Nuclei (%),U2OS; [2],86.92% and 80.49%
same,Population Hoechst High Intensity Objects (%),U2OS; [2],0%
same,Population Membrane Permeable-Phenotype (%),U2OS; [2],0% and 3.64%
same,Population Mitochondria Different-Phenotype (%),U2OS; [2],0% and 2.42%
same,Population Mitotic Cells (%),U2OS; [2],56.1% and 73.33%
same,Population Normal (%),U2OS; [2],100%
same,Population Pyknosed Nuclei (%),U2OS; [2],11.17% and 7.32%
same,Population Tubulin-Different-Phenotype (%),U2OS; [2],0.31% and 0%
same,Total Cell Count,U2OS; [2],367 and 205
same,Population Apoptotic (%),U2OS; [3],38.46% and 52.38%
same,Population Fragmented Nuclei (%),U2OS; [3],0.82% and 3.3%
same,Population Healthy Nuclei (%),U2OS; [3],90.7% and 85.16%
same,Population Hoechst High Intensity Objects (%),U2OS; [3],0%
same,Population Membrane Permeable-Phenotype (%),U2OS; [3],0.9% and 3.87%
same,Population Mitochondria Different-Phenotype (%),U2OS; [3],0% and 2.58%
same,Population Mitotic Cells (%),U2OS; [3],61.54% and 47.62%
same,Population Normal (%),U2OS; [3],100%
same,Population Pyknosed Nuclei (%),U2OS; [3],8.48% and 11.54%
